# Measured values reported in ChEMBL document CHEMBL3407388, “Synthesis, anticancer activity and molecular docking studies on a series of heterocyclic trans-cyanocombretastatin analogues as antitubulin agents” (2015).
# Columns and labels:
# Assay type in all cases: functional
# [1] = Cytotoxicity against human OVCAR5 cells assessed as growth inhibition after 48 hrs by SRB assay; settings: OVCAR-5, 48 h
# Outline: (§1)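 NCI 60-cell panel; compounds passing a single-dose screen (10−5 M, 48 h) were tested at five 10-fold dilutions (10−4 to 10−8 M) with 48 h drug exposure. GI50 is the molar concentration giving 50% reduction in net cell growth relative to cell numbers on day 0.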
# KM12 = test: Cytotoxicity against human KM12 cells assessed as growth inhibition after 48 hrs by SRB assay; settings: KM12, 48 h; outline: as §1
# SN12C = test: Cytotoxicity against human SN12C cells assessed as growth inhibition after 48 hrs by SRB assay; outline: as §1
# SK-OV-3 = test: Cytotoxicity against human SKOV3 cells assessed as growth inhibition after 48 hrs by SRB assay; settings: SK-OV-3, 48 h; outline: as §1
# MCF7 = test: Cytotoxicity against human MCF7 cells assessed as growth inhibition after 48 hrs by SRB assay; settings: MCF7, 48 h; outline: as §1
# 786-0 = test: Cytotoxicity against human 786-0 cells assessed as growth inhibition after 48 hrs by SRB assay; settings: 786-0, 48 h; outline: as §1
# MDA-MB-435 = test: Cytotoxicity against human MDA-MB-435 cells assessed as growth inhibition after 48 hrs by SRB assay; settings: MDA-MB-435, 48 h; outline: as §1
# LOX IMVI = test: Cytotoxicity against human LOXIMVI cells assessed as growth inhibition after 48 hrs by SRB assay; outline: as §1
# HT-29 = test: Cytotoxicity against human HT-29 cells assessed as growth inhibition after 48 hrs by SRB assay; settings: HT-29, 48 h; outline: as §1
# A498 = test: Cytotoxicity against human A498 cells assessed as growth inhibition after 48 hrs by SRB assay; settings: A498, 48 h; outline: as §1
# [2] = Cytotoxicity against human PC3 cells assessed as growth inhibition after 48 hrs by SRB assay; settings: PC-3, 48 h; outline: as §1
# HL-60(TB) = test: Cytotoxicity against human HL-60(TB) cells assessed as growth inhibition after 48 hrs by SRB assay; settings: HL-60, 48 h
# Outline: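 NCI 60-cell panel, leukemia subpanel. Five-dose screen at 10-fold dilutions from 10−4 to 10−8 M with 48 h drug exposure. GI50 is the molar concentration giving 50% reduction in net cell growth compared with cell numbers on day 0.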
# [3] = Cytotoxicity against human Hs578T cells assessed as growth inhibition after 48 hrs by SRB assay; settings: Hs-578T; outline: as §1
# [4] = Cytotoxicity against human OVCAR8 cells assessed as growth inhibition after 48 hrs by SRB assay; settings: OVCAR-8, 48 h; outline: as §1
# BT-549 = test: Cytotoxicity against human BT549 cells assessed as growth inhibition after 48 hrs by SRB assay; settings: BT-549, 48 h; outline: as §1
# K562 = test: Cytotoxicity against human K562 cells assessed as growth inhibition after 48 hrs by SRB assay; settings: K562, 48 h; outline: as §1
# CAKI-1 = test: Cytotoxicity against human Caki1 cells assessed as growth inhibition after 48 hrs by SRB assay; settings: CAKI-1, 48 h; outline: as §1
# IGROV-1 = test: Cytotoxicity against human IGROV1 cells assessed as growth inhibition after 48 hrs by SRB assay; settings: IGROV-1, 48 h; outline: as §1
# MOLT-4 = test: Cytotoxicity against human MOLT4 cells assessed as growth inhibition after 48 hrs by SRB assay; settings: MOLT-4, 48 h; outline: as §1
# SNB-19 = test: Cytotoxicity against human SNB19 cells assessed as growth inhibition after 48 hrs by SRB assay; settings: SNB-19, 48 h; outline: as §1
# DU-145 = test: Cytotoxicity against human DU145 cells assessed as growth inhibition after 48 hrs by SRB assay; settings: DU-145, 48 h; outline: as §1
# RXF 393 = test: Cytotoxicity against human RXF393 cells assessed as growth inhibition after 48 hrs by SRB assay; settings: RXF 393, 48 h; outline: as §1
# M14 = test: Cytotoxicity against human M14 cells assessed as growth inhibition after 48 hrs by SRB assay; settings: M14, 48 h; outline: as §1
# HCC 2998 = test: Cytotoxicity against human HCC2998 cells assessed as growth inhibition after 48 hrs by SRB assay; settings: HCC 2998, 48 h; outline: as §1
# [5] = Cytotoxicity against human HCT116 cells assessed as growth inhibition after 48 hrs by SRB assay; settings: HCT-116, 48 h; outline: as §1
# NCI-H460 = test: Cytotoxicity against human NCI-H460 cells assessed as growth inhibition after 48 hrs by SRB assay; settings: NCI-H460, 48 h; outline: as §1
# U-251 = test: Cytotoxicity against human U251 cells assessed as growth inhibition after 48 hrs by SRB assay; settings: U-251, 48 h
# [6] = Cytotoxicity against human UO31 cells assessed as growth inhibition after 48 hrs by SRB assay; settings: UO-31, 48 h
# SF-539 = test: Cytotoxicity against human SF539 cells assessed as growth inhibition after 48 hrs by SRB assay; settings: SF-539, 48 h; outline: as §1
# [7] = Cytotoxicity against human NCI-ADR-RES cells assessed as growth inhibition after 48 hrs by SRB assay; outline: as §1
# NCI-H226 = test: Cytotoxicity against human NCI-H226 cells assessed as growth inhibition after 48 hrs by SRB assay; settings: NCI-H226, 48 h; outline: as §1
# SK-MEL-5 = test: Cytotoxicity against human SK-MEL-5 cells assessed as growth inhibition after 48 hrs by SRB assay; settings: SK-MEL-5, 48 h; outline: as §1
# RPMI-8226 = test: Cytotoxicity against human RPMI8226 cells assessed as growth inhibition after 48 hrs by SRB assay; settings: RPMI-8226, 48 h; outline: as §1
# SF-268 = test: Cytotoxicity against human SF268 cells assessed as growth inhibition after 48 hrs by SRB assay; settings: SF-268, 48 h; outline: as §1
# [8] = Cytotoxicity against human OVCAR4 cells assessed as growth inhibition after 48 hrs by SRB assay; settings: OVCAR-4, 48 h; outline: as §1
# MDA-MB-231 = test: Cytotoxicity against human MDA-MB-231 cells assessed as growth inhibition after 48 hrs by SRB assay; settings: MDA-MB-231, 48 h; outline: as §1
# [9] = Cytotoxicity against human UACC62 cells assessed as growth inhibition after 48 hrs by SRB assay; settings: UACC-62, 48 h
# COLO 205 = test: Cytotoxicity against human COLO205 cells assessed as growth inhibition after 48 hrs by SRB assay; settings: COLO 205, 48 h; outline: as §1
# SF-295 = test: Cytotoxicity against human SF295 cells assessed as growth inhibition after 48 hrs by SRB assay; settings: SF-295, 48 h; outline: as §1
# [10] = Cytotoxicity against human HCT15 cells assessed as growth inhibition after 48 hrs by SRB assay; settings: HCT-15, 48 h; outline: as §1
# NCI-H23 = test: Cytotoxicity against human NCI-H23 cells assessed as growth inhibition after 48 hrs by SRB assay; settings: NCI-H23, 48 h; outline: as §1
# SW-620 = test: Cytotoxicity against human SW620 cells assessed as growth inhibition after 48 hrs by SRB assay; settings: SW-620, 48 h
# TK-10 = test: Cytotoxicity against human TK10 cells assessed as growth inhibition after 48 hrs by SRB assay; settings: TK-10, 48 h
smiles,measurement,setting,value
COc1cc(/C(C#N)=C/c2cc3ccccc3n2Cc2ccc(C#N)cc2)cc(OC)c1OC,GI50,[1],259 nM
same,GI50,KM12,47 nM
same,GI50,SN12C,269 nM
same,GI50,SK-OV-3,87 nM
same,GI50,MCF7,39 nM
same,GI50,786-0,137 nM
same,GI50,MDA-MB-435,24 nM
same,GI50,LOX IMVI,90 nM
same,GI50,HT-29,48 nM
same,GI50,A498,29 nM
same,GI50,[2],105 nM
same,GI50,HL-60(TB),31 nM
same,GI50,[3],92 nM
same,GI50,[4],124 nM
same,GI50,BT-549,109 nM
same,GI50,K562,39 nM
same,GI50,CAKI-1,35 nM
same,GI50,IGROV-1,183 nM
same,GI50,MOLT-4,274 nM
same,GI50,SNB-19,85 nM
same,GI50,DU-145,207 nM
same,GI50,RXF 393,55 nM
same,GI50,M14,56 nM
same,GI50,HCC 2998,265 nM
same,GI50,[5],47 nM
same,GI50,NCI-H460,93 nM
same,GI50,U-251,44 nM
same,GI50,[6],201 nM
same,GI50,SF-539,39 nM
same,GI50,[7],73 nM
same,GI50,NCI-H226,14500 nM
same,GI50,SK-MEL-5,60 nM
same,GI50,RPMI-8226,199 nM
same,GI50,SF-268,86 nM
same,GI50,[8],672 nM
same,GI50,MDA-MB-231,294 nM
same,GI50,[9],58 nM
same,GI50,COLO 205,97 nM
same,GI50,SF-295,37 nM
same,GI50,[10],89 nM
same,GI50,NCI-H23,246 nM
same,GI50,SW-620,48 nM
same,GI50,TK-10,20100 nM
COc1cc(/C(C#N)=C/c2coc3ccccc23)cc(OC)c1OC,GI50,[1],3330 nM
same,GI50,KM12,586 nM
same,GI50,SN12C,2170 nM
same,GI50,SK-OV-3,1710 nM
same,GI50,MCF7,376 nM
same,GI50,786-0,6110 nM
same,GI50,MDA-MB-435,278 nM
same,GI50,LOX IMVI,993 nM
same,GI50,HT-29,394 nM
same,GI50,A498,458 nM
same,GI50,[2],1840 nM
same,GI50,HL-60(TB),1030 nM
same,GI50,[3],2030 nM
same,GI50,[4],2900 nM
same,GI50,BT-549,927 nM
same,GI50,K562,513 nM
same,GI50,CAKI-1,650 nM
same,GI50,IGROV-1,3060 nM
same,GI50,MOLT-4,3820 nM
same,GI50,SNB-19,3630 nM
same,GI50,DU-145,1880 nM
same,GI50,RXF 393,496 nM
same,GI50,M14,667 nM
same,GI50,HCC 2998,4130 nM
same,GI50,[5],517 nM
same,GI50,NCI-H460,839 nM
same,GI50,U-251,605 nM
same,GI50,[6],2890 nM
same,GI50,SF-539,442 nM
same,GI50,[7],382 nM
same,GI50,NCI-H226,6200 nM
same,GI50,SK-MEL-5,336 nM
same,GI50,RPMI-8226,2470 nM
same,GI50,SF-268,4790 nM
same,GI50,[8],2610 nM
same,GI50,MDA-MB-231,1710 nM
same,GI50,[9],519 nM
same,GI50,COLO 205,449 nM
same,GI50,SF-295,446 nM
same,GI50,[10],492 nM
same,GI50,NCI-H23,4580 nM
same,GI50,SW-620,504 nM
same,GI50,TK-10,2100 nM
COc1cc(OC)cc(/C(C#N)=C/c2nc3ccccc3s2)c1,GI50,[1],4850 nM
same,GI50,KM12,2010 nM
same,GI50,SN12C,4680 nM
same,GI50,SK-OV-3,1790 nM
same,GI50,MCF7,399 nM
same,GI50,786-0,2440 nM
same,GI50,MDA-MB-435,199 nM
same,GI50,LOX IMVI,1840 nM
same,GI50,HT-29,438 nM
same,GI50,A498,417 nM
same,GI50,[2],2740 nM
same,GI50,HL-60(TB),345 nM
same,GI50,[3],2010 nM
same,GI50,[4],3130 nM
same,GI50,BT-549,3450 nM
same,GI50,K562,333 nM
same,GI50,CAKI-1,482 nM
same,GI50,IGROV-1,706 nM
same,GI50,MOLT-4,3380 nM
same,GI50,SNB-19,> 10000 nM
same,GI50,DU-145,1070 nM
same,GI50,RXF 393,551 nM
same,GI50,M14,1210 nM
same,GI50,HCC 2998,8390 nM
same,GI50,[5],404 nM
same,GI50,NCI-H460,2860 nM
same,GI50,U-251,1910 nM
same,GI50,[6],679 nM
same,GI50,SF-539,1680 nM
same,GI50,[7],1470 nM
same,GI50,NCI-H226,4110 nM
same,GI50,SK-MEL-5,1370 nM
same,GI50,RPMI-8226,2290 nM
same,GI50,SF-268,3090 nM
same,GI50,[8],> 10000 nM
same,GI50,MDA-MB-231,6740 nM
same,GI50,[9],755 nM
same,GI50,COLO 205,574 nM
same,GI50,SF-295,2460 nM
same,GI50,[10],414 nM
same,GI50,NCI-H23,2840 nM
same,GI50,SW-620,343 nM
same,GI50,TK-10,2780 nM
